Source: PubChem (Johns Hopkins Ion Channel Center)
hERG protect – compounds protecting human hERG from proarrhythmic drug block | Q12809 | CHO-hERG, FluxOR thallium flux, dofetilide IC70 present | activation (rescue from dofetilide block), less the hit threshold, % at 10 µM | hit rate 0.51% among 310,000 | AID 1511;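 active = activation above the mean of controls blocked by dofetilide plus 5 SD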;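 also: thallium influx through hERG after potassium depolarization seen as dye fluorescence rise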
KCNK9 inh – inhibitors of human KCNK9 two-pore domain potassium channel; Q9NPC2; HEK293 KCNK9, FluxOR thallium flux fluorescence; hits give low values; B-score at 10 µM; hit rate 1.2% among 310,000; AID 488922;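 active = ratio B-score over 3 SD below the library mean, with starting fluorescence within 5 SD of its mean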;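 also: negative B-score means less thallium flux so channel inhibition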
Kir21 inh – Kir2.1 (mouse) channel inhibition | P35561 | HEK293-Kir2.1, FluxOR thallium flux fluorescence; hits give low values | B-score at 10 µM | hit rate 0.85% among 310,000 | AID 1672;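 active = fluorescence ratio B-score at or below minus 3 SD of library scores, with starting-brightness B-score within 2 SD, cut at about -4.2 in these data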;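 also: channel flux triggered by added potassium and thallium sulfate stimulus; B-score of peak minus minimum fluorescence over baseline after thallium stimulus; more negative B-score means stronger Kir2.1 block with less thallium influx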
Target sequence (P35561 whole entry, looked up): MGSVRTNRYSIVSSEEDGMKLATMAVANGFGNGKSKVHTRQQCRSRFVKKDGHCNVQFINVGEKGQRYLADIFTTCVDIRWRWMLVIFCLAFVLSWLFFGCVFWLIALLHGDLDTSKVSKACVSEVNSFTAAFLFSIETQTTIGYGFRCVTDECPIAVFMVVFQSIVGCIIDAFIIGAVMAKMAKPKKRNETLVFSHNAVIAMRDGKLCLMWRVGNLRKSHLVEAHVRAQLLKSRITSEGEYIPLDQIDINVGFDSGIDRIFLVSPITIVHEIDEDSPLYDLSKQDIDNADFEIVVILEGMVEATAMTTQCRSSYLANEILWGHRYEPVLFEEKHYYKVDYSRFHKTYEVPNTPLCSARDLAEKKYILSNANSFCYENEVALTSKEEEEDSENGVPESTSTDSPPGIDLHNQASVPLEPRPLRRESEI
KCNQ1 pot – human KCNQ1 channel potentiation or activation | P51787 | hit rate 0.35% among 310,000 | B-score at 10 µM | CHO-K1 KCNQ1, thallium flux FluxOR fluorescence; hits give high values | AID 2648;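 active = fluorescence ratio B-score, a plate-corrected score, at least three library SD, with initial intensity B-score within 5 SD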
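Schedule – 37 °C overnight plating, 90-min dark dye load, 20-min compound pretreatment · System – stable KCNQ1 CHO-K1 line · Probe or stimulus – thallium- and potassium-containing depolarizing buffer · Measured by – kinetic FluxOR fluorescence, 10 s baseline plus 110 s post-stimulus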
KCNK3 inh – human KCNK3 channel inhibition, primary screen; O14649; CHO-KCNK3 thallium flux, FluxOR fluorescence; hits give low values; B-score at 10 µM; hit rate 0.84% among 340,000; AID 602410;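 active = B-score under library mean minus 4 SD, starting fluorescence ratio at most library mean plus 5 SD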;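 also: more negative B-score means stronger inhibition of thallium flux through KCNK3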
KCNQ1 inh – blocks the human KCNQ1 potassium channel; P51787; CHO-K1 KCNQ1, FluxOR thallium flux fluorescence; hits give high values; B-score at 10 µM; hit rate 1.3% among 310,000;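 active = compounds whose thallium flux B-score, printed positive for inhibition, exceeds three library SD while starting fluorescence stays within three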;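 also: channel opened by potassium depolarization with thallium stimulus after 20 min compound exposure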
Starred values were filed as active, the others as inactive; i = inactive; nt = no result shown. An excerpt weighted towards active compounds, which were near 3.7% of everything screened.

SMILES	hERG protect	KCNK9 inh	Kir21 inh	KCNQ1 pot	KCNK3 inh	KCNQ1 inh
CCn1c(CSCc2ccc(F)cc2)nnc1SCC(=O)NCc1ccccc1	-7	i	-2.1	i	i	i
CCC(Oc1ccccc1OC)C(=O)N1CC(=O)Nc2ccccc21 (centres undefined)	-6	i	-2.5	i	i	i
CCOc1ccc(-n2cc(C(=O)Nc3cccc(C)n3)c3cc(OC)c(OC)cc3c2=O)cc1	-14	i	0.93	13*	i	i
CS(=O)(=O)N1CCc2cc(NC(=O)c3ccc(Cl)cc3Cl)ccc21	-2	i	-1.9	i	i	i
c1ccc(-c2c(-c3ccccc3)n(Cc3ccco3)c3ncnc(NCCCn4ccnc4)c23)cc1	-26	i	-2.9	i	i	12*
COc1ccc(S(=O)(=O)N2CCOCC2)cc1NC(=O)CN1CCCc2ccccc21	nt	nt	nt	nt	i	nt
S=C(NCCC(c1ccccc1)c1ccccc1)Nc1ccc(Cl)cc1	-6	i	1.8	i	i	9*
CCC1c2ccc(C)n2CCN1C(=O)Nc1ccccc1C(=O)OC (centres undefined)	-8	-7*	1.4	i	i	i
O=C(CSc1ccc(F)cc1)Nc1ccccc1N1CCOCC1	-7	i	-13*	i	i	i
O=C(NCC(c1cccs1)N1CCOCC1)C1CCN(S(=O)(=O)c2cccc(C(F)(F)F)c2)CC1 (centres undefined)	-6	i	-0.31	9*	i	i
Cn1cc2cc(NC(N)=S)ccc2n1	-1	i	0.04	i	i	i
O=C(CSCc1ccc(Cl)cc1)NN=C1CCCCCC1	0	i	-2.9	i	i	i
O=S(=O)(c1ccc(-c2ccccn2)s1)N1CCC2(CC1)OCCO2	-9	i	-0.38	i	i	i
O=C(CSc1nc2ccc(Nc3nc(N4CCOCC4)nc(N4CCOCC4)n3)cc2s1)Nc1ccccc1F	-9	i	1	i	i	i
Cc1cccc(NC(=O)c2cc([N+](=O)[O-])ccc2NC2CCCCC2)c1	-3	i	-0.05	i	i	i
O=C(O)COc1ccccc1/C=N/NC(=O)c1cccc(S(=O)(=O)N2CCOCC2)c1	5.4*	i	0.05	i	i	i
COc1ccccc1/C=C1\SC(=S)N(CCC(=O)NCCCn2ccnc2)C1=O	-7	i	-4.5*	i	i	i
Clc1ccc(-c2csc(N3CCc4ccccc4C3)n2)cc1	-7	i	0.81	10*	i	i
Cc1ccc(F)cc1NC(=O)c1cnccn1	-1	i	-0.74	i	i	i
O=C(COC(=O)CNC(=O)c1ccccc1F)NC12CC3CC(CC(C3)C1)C2	nt	nt	nt	nt	i	nt
COc1ccc(C(c2c(NC(=O)c3ccco3)sc(C)c2C)N2CCOCC2)cc1OC (centres undefined)	nt	nt	nt	nt	-9.7*	nt
FC(F)(F)c1cccc(NC(=S)NNC(=S)Nc2cccc(C(F)(F)F)c2)c1	-2	i	1.6	i	nt	i
CCN(CC)C(=O)COc1ccc2oc(C)c(C(=O)OC(C)C)c2c1	-19	i	-4.2*	i	i	i
Cc1ccc(-c2csc(N=C(N)N)n2)c(C)c1	-15	i	-8.3*	i	i	i
CC(=O)N1c2c(cc(Br)cc2S(=O)(=O)NCc2cccnc2)CC1C (centres undefined)	-3	i	0.85	i	i	i
SMILES	hERG protect	KCNK9 inh	Kir21 inh	KCNQ1 pot	KCNK3 inh	KCNQ1 inh
Cc1ccc(NC(=O)CN(C)S(=O)(=O)c2cnc[nH]2)c(C)c1	-3	i	-0.07	i	i	i
CCCn1nnc(NC(=O)C(c2ccccc2)c2ccccc2)n1	6.6*	i	0.95	i	i	i
O=C(COC(=O)c1c2c(nc3ccccc13)/C(=C\c1ccco1)CC2)NC1CCCC1	nt	nt	nt	nt	-9.4*	nt
COC(C/C=C\C(=O)COCc1ccccc1)OC	0	i	0.06	i	nt	i
Cc1ccccc1CS(=O)(=O)c1nnc([C@H](Cc2ccccc2)NC(=O)OC(C)(C)C)o1	-15	i	-3.9	12*	i	i
O=C(Cc1ccccc1)N/N=C/c1ccc(S(=O)(=O)O)o1	-9	i	-0.58	i	i	i
CCc1cc2c(=O)n(Cc3ccco3)c(SCC(=O)N3CCCc4ccccc43)nc2s1	-7	i	0.45	i	i	6*
O=C(CSc1nc2ccc(Nc3nc(N4CCCC4)nc(N4CCCC4)n3)cc2s1)NCc1ccco1	-15	i	-2.1	i	i	8*
CCC(=O)Nc1sc2c(c1C#N)CC(C)(CC)OC2 (centres undefined)	-12	i	0.35	i	i	i
COC(=O)c1cccc(NS(=O)(=O)c2ccc(OC)c(C(=O)N3CCOCC3)c2)c1C	-5	i	0.33	i	i	i
O=C(CN1CCN(Cc2ccccc2)CC1)Nc1cccc(Br)c1	-3	i	-4.6*	i	i	i
CC(=O)Nc1sc(NC(=O)c2ccccc2)nc1-c1cccs1	5.5*	i	0.73	i	i	i
CCOC(=O)C1=C(CSc2nc(-c3ccncc3)ccc2C#N)OC(N)=C(C#N)C1c1ccc(OC)cc1 (centres undefined)	-12	-7.9*	-0.18	i	i	i
COc1ccc2c(c1)-c1nc(/N=C/c3c(O)ccc4ccccc34)sc1CC2	-10	i	0.02	i	i	11*
COc1ccc(C2=CC(=O)CC(C)(C)C2)cc1OC	nt	nt	nt	nt	i	nt
CN(C)c1oc(-c2ccccc2Cl)nc1C#N	-3	i	-0.94	i	i	i
COc1cccc(CNC(=O)CCC2CCCN(C(=O)CCn3cncn3)C2)c1 (centres undefined)	-7	i	0.07	i	i	i
CCCCNc1c(-c2ccc(SC(C)CC)c(OC)c2)nc2ccc(C)cn12 (centres undefined)	-10	i	1.8	i	i	8*
Cc1cc(C)c2c(=O)n(CC(=O)NCCCN3CCN(c4ccccc4F)CC3)sc2n1	-48	i	-5.5*	i	nt	i
CN1/C(=C\C=C(/C#N)C(=O)Nc2ccc(Cl)cc2)C(C)(C)c2ccccc21	-18	i	-2	i	i	i
CCOc1cc(C2Nc3ccccc3C(=O)N2c2ccccc2)c(Br)cc1OCC(=O)O (centres undefined)	-7	i	0.61	i	i	i
CCCNC(C)C(=O)Nc1c(C)csc1C(=O)OC (centres undefined)	nt	nt	nt	nt	i	nt
